Compound activity from PubChem BioAssay.
Compounds with a hit are over-represented: about 2.3% of the library has one in this group of screens.
PDI inh = inhibitors of human protein disulfide isomerase; P07237; inhibition, % at 10 µM; 350,000 compounds, 0.052% hits; PDI insulin aggregation turbidity, A650, 90 min;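 active means mean inhibition across replicates of 30% or more, whatever share of single replicates reach that level; inconclusive means mean inhibition below 30% while every single replicate reaches 30%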
Target sequence (P07237 whole entry, looked up): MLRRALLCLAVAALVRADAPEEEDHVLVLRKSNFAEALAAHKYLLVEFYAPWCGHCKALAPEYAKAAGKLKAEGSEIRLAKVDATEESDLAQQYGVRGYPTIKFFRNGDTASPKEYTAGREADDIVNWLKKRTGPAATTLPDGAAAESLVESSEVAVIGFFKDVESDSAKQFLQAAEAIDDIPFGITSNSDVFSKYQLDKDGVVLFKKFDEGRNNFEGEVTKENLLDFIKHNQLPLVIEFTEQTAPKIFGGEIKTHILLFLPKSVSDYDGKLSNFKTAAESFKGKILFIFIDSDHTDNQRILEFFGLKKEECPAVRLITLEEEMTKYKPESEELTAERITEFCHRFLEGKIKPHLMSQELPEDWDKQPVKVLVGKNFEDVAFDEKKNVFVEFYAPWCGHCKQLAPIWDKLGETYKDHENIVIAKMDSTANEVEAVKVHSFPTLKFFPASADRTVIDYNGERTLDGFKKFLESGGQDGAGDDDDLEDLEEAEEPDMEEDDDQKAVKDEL
Cneo AK release = Cryptococcus neoformans lysis via adenylate kinase release; C. neoformans lysis, adenylate kinase release luminescence, 4 h; normalised: neutral wells 0, clomiphene wells 100; lysis activity, % at 15 µM; 360,000 compounds, 0.2% hits; AID 651654;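 active means mean lysis activity across replicates of at least 80%, whatever share of replicates individually reach that level; inactive means mean lysis activity below 80%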
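Test system: log-phase Cryptococcus neoformans yeast cells. Input: 5 × 10^6 yeast cells/mL. Medium: fresh YPD growth medium. Doses: single dose. Incubation: static 4 h at 37 °C with compound, 1 h detection. Measured by: luminescent adenylate kinase detection reagent. Read-out: signal increase indicating cell lysis. Benchmarks: Clomiphene.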
Statin myotox sup = protects C2C12 myotubes from simvastatin toxicity. ATP luminescence, 48 h; scaled: DMSO 0, geranylgeraniol control 100. rescue of ATP level, % at 7.49 µM. 330,000 compounds, 0.78% hits. AID 602340;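 active means mean ATP rescue above about 67%, or every replicate alone reaching that limit, limit read from the data, passing the limit was not always enough; inconclusive means no clear call, values can overlap the other calls; inactive means mean under the limit and some replicate under it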;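 further: myotubes were challenged with 10 µM simvastatin during compound exposure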
DENV2 CPE = inhibitors of DENV2 cytopathic effect; DENV2-infected cells, cytopathic effect rescue, plate reader; CPE inhibition, % at 9.99 µM; 350,000 compounds, 1.7% hits; AID 651640; in the data active means CPE inhibition above about 20%, passing the limit was not always enough; inconclusive means no clear call, values can overlap the other calls; tested in BHK-21 cells;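 further: 0% = median of neutral control wells and 100% = median of positive control wells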
F508del corr = CFTR F508del correction in bronchial cells; CFBE cells, YFP halide quenching; stimulated with forskolin plus potentiator P3; % fluorescence drop versus neutral controls; activity (quench increase), % at 7.58 µM; 350,000 compounds, 0.36% hits; AID 720511;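 active means mean added fluorescence quench of at least 8% versus neutral control, with both replicates also reaching 8%; inconclusive means only one of the mean or replicate conditions met; inactive means mean below 8% and not both replicates reaching 8%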;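 further: cells transiently co-express mutant CFTR-F508del with the halide-sensitive YFP; corrector assay measuring rescue of mutant channel to the surface after 24 h compound exposure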
ERp5 inh = blocks human ERp5 reductase activity on insulin; ERp5 insulin aggregation, absorbance 650 nm, 90 min; Q15084; 350,000 compounds, 0.05% hits; AID 651711; inhibition, % at 9.99 µM;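 active means mean replicate inhibition above about 25%, with every replicate also reaching it, limit read from the data, passing the limit was not always enough; inconclusive means only one of those two criteria met; inactive means neither criterion met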
* marks the source's active call; other numbers are inactive results; ? = inconclusive; . = no result given; ! = a repeat was not active.

SMILES	PDI inh	Cneo AK release	Statin myotox sup	DENV2 CPE	F508del corr	ERp5 inh
COC(=O)[C@@H]1C[C@@H](C(=O)O)[C@H](C)C1(C)C	-10	1	-9	-5	4	2
O=C(NCC[C@@H]1CC[C@H](NC(=O)c2ccncc2)[C@@H](CO)O1)Nc1ccc(Cl)cc1	.	-1	-1	1	-1	-11
COc1ccc(N2CCN(Cc3nc4c(c(=O)[nH]c(=O)n4C)n3CCCc3ccccc3)CC2)cc1	-28	0	-9	.	.	.
CCC(=O)Nc1ccc2c(c1)OC[C@@H](C)N(C(=O)c1ccccc1F)C[C@H](C)[C@H](OC)CN(C)C2=O	.	-8	-5	-11	.	4
CCC(C)(C)C1CCc2[nH]nc(C(=O)NCc3ccccn3)c2C1 (stereo not given)	-5	3	-10	77*	0	-4
C[C@@H]1CN([C@@H](C)CO)C(=O)c2cc(C3=CCCC3)cnc2O[C@@H]1CN(C)Cc1ccccc1C(=O)O	.	2	-4	-8	-1	0
COc1ccc(S(=O)(=O)Nc2ccc3c(c2)C(=O)N([C@H](C)CO)C[C@H](C)[C@@H](CN(C)S(=O)(=O)c2ccc(Cl)cc2)OCCCC[C@H](C)O3)cc1	.	40	.	-2	0	3
CCN1CCN(C(=O)C2CC(=O)N(c3ccc(Cl)cc3)C2)CC1 (stereo not given)	2	-4	2	61*	-1	-1
O=C(COc1cc(=O)n2c(n1)SCCC2)c1ccccc1	10	-4	114*	.	.	.
COc1ccc(C(=O)NC2CCCCCCC2)cc1OC	13	1	.	3	-2	.
COc1ccc(NC(=O)N(C)C[C@H]2OCCCC[C@H](C)Oc3ccc(NC(=O)NC(C)C)cc3C(=O)N([C@H](C)CO)C[C@@H]2C)cc1	.	-2	.	-4	-1	-2
O=C(CN1CCOCC1)N1CC[C@@H]2[C@@H](CO)Nc3ccc(-c4ccccc4F)cc3[C@@H]21	.	101*	-4	-23	0	.
O=C(NC[C@@H]1N[C@@H](CO)[C@@H]1c1ccccc1)c1ccccc1F	.	2	6	29*	2	-9
Cc1cc(/C=C2\SC(=S)N(C)C2=O)c(C)n1-c1ccc(O)cc1	75*	.	.	3	2	5
Cc1ccc(S(=O)(=O)Nc2ccc3c(c2)CC(=O)N([C@H](C)CO)C[C@@H](C)[C@H](CN(C)Cc2ccc(Cl)c(Cl)c2)O3)cc1	.	6	103*	-14	4	-9
CCn1c(SCC(=O)c2ccc(Cl)cc2)nnc1-c1ccoc1C	-4	-1	-8	.	.	.
OC[C@@H]1[C@@H](c2ccc(/C=C/c3ccccc3)cc2)[C@H]2CN(Cc3ccncc3)CCCCN12	.	0	32	-26	-1	0
O=C(CN1C(=O)CCS(=O)(=O)c2ccccc21)NCc1ccc2c(c1)OCO2	-4	.	7	.	.	.
Cc1ccccc1S(=O)(=O)N1C(c2ccc(Cl)cc2)CC=C(C(=O)O)C1c1cccc(Cl)c1 (stereo not given)	.	.	.	67*	-1	4
CCC(C)N(C)Cc1cccc(C2(O)CCN(S(=O)(=O)c3ccc(F)cc3)CC2)c1 (stereo not given)	0	1	123*	.	.	.
COc1ccccc1-c1c(C)nn2c(N3CCC(C)CC3)cc(C)nc12	11	.	-13	-5	-3	4
CC1(C)CC(=O)C2=C(C1)OC1=C(C(=O)CC(C)(C)C1)C2c1ccc(O)c([N+](=O)[O-])c1	-4	.	.	5	0	-13
Cc1ccc(S(=O)(=O)Nc2ccc3c(c2)C(=O)N([C@H](C)CO)C[C@H](C)[C@@H](CN(C)S(C)(=O)=O)OCCCC[C@H](C)O3)cc1	.	-1	.	57*	2	1
CCCNC(=O)N1C[C@@H](C)[C@H](OC)CN(C)C(=O)c2cc(NS(=O)(=O)CC(F)(F)F)ccc2OC[C@@H]1C	.	-3	3	60*	-2	-2
CCN(CC)S(=O)(=O)c1ccc(NC(=O)C2CC(=O)N(c3ccc4c(c3)OCCO4)C2)cc1 (stereo not given)	-6	0	6	3	15*	1
SMILES	PDI inh	Cneo AK release	Statin myotox sup	DENV2 CPE	F508del corr	ERp5 inh
C[C@@H]1CCCCO[C@@H](CN(C)C(=O)CCC(F)(F)F)[C@H](C)CN([C@@H](C)CO)C(=O)c2cc(NS(=O)(=O)c3ccc(Cl)cc3)ccc2O1	.	0	.	-8	-1	64*
COc1ccc(S(=O)(=O)Nc2ccc3c(c2)C(=O)N([C@H](C)CO)C[C@@H](C)[C@@H](CN(C)Cc2ccc(C(=O)O)cc2)OCCCC[C@@H](C)O3)cc1	.	3	.	-8	0	-2
C[C@@H]1CN([C@@H](C)CO)C(=O)CCCn2cc(nn2)CO[C@H]1CN(C)C(=O)Nc1cccc2ccccc12	.	-3	4	91*!	1	0
CCOCCCN1CN(S(=O)(=O)c2ccc(Cl)cc2)c2nc3ccccc3nc21	-11	0	133*	.	.	.
Cc1ccc(S(=O)(=O)N[C@H](C(=O)NCCN=[N+]=[N-])C(C)C)cc1	.	-1	.	-6	2	-2
CCCNC(=O)C1(C)CCN(C(=O)Cc2ccc(OC)c(OC)c2)C1 (stereo not given)	1	-5	13	3	2	3
CNC[C@H]1Oc2c(cccc2N(C)C)C(=O)N([C@@H](C)CO)C[C@H]1C	.	-1	0	-3	-1	-2
O=C(O)Cc1c(O)ccc2ccccc12	-2	0	121*	.	.	.
CCOc1ccccc1CN1CCNC(=O)C1CC(=O)N(C)CCc1ccccn1 (stereo not given)	11	2	118*	0	2	-7
COCC(=O)N1[C@@H](CO)[C@@H](c2ccccc2)C12CN(C(=O)Nc1ccccc1F)C2	.	.	.	3	-2	1
C[C@@H]1CN([C@@H](C)CO)C(=O)c2cc(NC(=O)c3ccccc3)ccc2O[C@@H](C)CCCCO[C@@H]1CN(C)S(=O)(=O)c1cccs1	.	-17	.	45*	0	.
CCc1nc(SCC(=O)Nc2cc(C)on2)c2c(C)c(C)sc2n1	4	-1	130*	.	.	.
Cc1ccc2[nH]c(-c3ccccc3)cc(=O)c2c1	-3	-3	-73	111*	10*	1
CC(C)NC(=O)N(C)C[C@@H]1Oc2cc(-c3cncnc3)ccc2S(=O)(=O)N([C@@H](C)CO)C[C@H]1C	.	48	6	2	0	-4
C[C@@H]1CN([C@@H](C)CO)S(=O)(=O)c2ccc(Br)cc2O[C@H]1CN(C)C(=O)CN(C)C	1	0	0	18	-2	2
O/N=C\c1ccccc1Oc1ccc(F)cc1	-4	.	.	-15	1	-2
Cc1ccc(S(=O)(=O)N(C)C[C@H]2Oc3ccc(NS(=O)(=O)c4ccc(Cl)cc4)cc3C(=O)N([C@@H](C)CO)C[C@H]2C)cc1	.	.	24	1	3	5
